# High-throughput results from PubChem BioAssay.
# M5 ag: agonists of human muscarinic M5 receptor (CHRM5) | P08912 | CHO-K1 hM5 cells, Fluo-8 calcium fluorescence; 0% DMSO wells, 100% maximal acetylcholine response | activation, % at 3 µM | hit rate 0.19% among 360,000 | AID 624037;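 active = activation above the run's mean over test compounds plus 3 SD, cut at about 23% in these data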;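 note: signal is peak over basal fluorescence ratio across the kinetic read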
# Target sequence (P08912 whole entry, looked up): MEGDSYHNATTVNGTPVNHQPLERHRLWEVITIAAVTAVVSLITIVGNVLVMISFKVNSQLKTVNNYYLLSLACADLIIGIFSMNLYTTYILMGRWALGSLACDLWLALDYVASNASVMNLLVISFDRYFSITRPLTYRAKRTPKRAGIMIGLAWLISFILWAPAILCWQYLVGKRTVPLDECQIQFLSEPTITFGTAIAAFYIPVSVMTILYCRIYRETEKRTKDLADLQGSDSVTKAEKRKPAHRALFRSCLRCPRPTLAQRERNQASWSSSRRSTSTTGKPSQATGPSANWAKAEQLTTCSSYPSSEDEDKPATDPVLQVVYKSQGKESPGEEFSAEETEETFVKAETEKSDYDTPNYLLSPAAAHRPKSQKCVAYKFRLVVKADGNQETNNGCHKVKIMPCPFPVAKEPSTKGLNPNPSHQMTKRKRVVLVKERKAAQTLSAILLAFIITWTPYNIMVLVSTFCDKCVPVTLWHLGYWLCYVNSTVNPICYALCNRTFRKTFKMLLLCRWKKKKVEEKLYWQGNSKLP
# CHRM4 antagonist: blocks acetylcholine activation of human M4 receptor | hit rate 0.73% among 360,000 | inhibition, % at 3 µM | AID 624125 | CHO-hM4 cells, ACh EC80, Fluo-8 calcium fluorescence;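 active = inhibition above its plate's cutoff, the mean inhibition of sample wells plus 3 SD, cut at about 27% in these data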;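 note: 0% = acetylcholine EC80 with DMSO and 100% = DMSO without agonist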
# M4 PAM: potentiates acetylcholine response at human M4 receptor | P08173 | CHO-K1 hM4/Gqi5, Fluo-8 calcium fluorescence, ACh EC20; 0% = ACh EC20, 100% = maximal ACh | activation, % at 3 µM | hit rate 0.4% among 360,000 | AID 624126;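 active = activation above its plate's cutoff, the mean activation of sample wells plus 3 SD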
# M5 antag: blocks acetylcholine activation of human M5 receptor | CHO-hM5 cells, Fluo-8 calcium fluorescence, ACh EC80 | hit rate 0.59% among 360,000 | inhibition, % at 3 µM | AID 624040;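 active = inhibition above a per-plate cutoff, the mean of that plate's test compounds plus 3 SD, cut at about 27% in these data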;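 note: 0% = acetylcholine EC80 with DMSO and 100% = DMSO without agonist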
# CHRM5 PAM: positive allosteric modulators of human muscarinic M5 receptor; P08912; CHO-K1 hM5, Fluo-8 calcium, ACh EC20 PAM; 0% = ACh EC20, 100% = ACh EC100; activation, % at 3 µM; hit rate 0.3% among 360,000; AID 624038;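 active = activation above the run cutoff, the mean activation of all test compounds plus 3 SD, cut at about 18% in these data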
#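 system = human M5 receptor in CHO-K1 cells | compound = one concentration, 3 µM final (nominal) | schedule = Post-acetylcholine fluorescence recording 140 s | signal = Fluo-8 calcium dye fluorescence, kinetic read | benchmarks = low control EC20 acetylcholine (0%), high control EC100 acetylcholine (100%) | repeats = singlicate, one well per test compound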
# CHRM4 agonist: CHRM4 agonism in calcium assay | hit rate 0.14% among 360,000 | CHO-K1 hM4/Gqi5, Fluo-8 calcium fluorescence; vehicle 0%, full acetylcholine response 100% | activation, % at 3 µM | AID 624127;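 active = activation above the run mean over all test wells plus 3 SD, cut at about 32% in these data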;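 note: peak over basal fluorescence ratio per well then scaled between controls; 0% = DMSO wells and 100% = acetylcholine at EC100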
# The depositor's hits bear a star. The list is not random: actives were taken first. Their share in the collection is about 1.8%.
SMILES,M5 ag,CHRM4 antagonist,M4 PAM,M5 antag,CHRM5 PAM,CHRM4 agonist
c1ccc(Cc2noc(CN3CCCN(C4Cc5ccccc5C4)CC3)n2)cc1,-12,51*,-28,32*,-31,15
Fc1ccc(C2=CC(c3ccco3)n3ncnc3N2)cc1 (stereo not given),2,2,-1,7,-8,2
COc1cc(/C=C2/SC(=S)NC2=O)ccc1OS(=O)(=O)c1ccc(C)cc1,5,11,-13,36*,-17,10
CCCCOC(=O)CSc1nc(N)c(C#N)c(-c2ccc(OC)cc2)c1C#N,-4,-15,7,-21,23*,1
Cc1ccc(-c2csc(Nc3ccccn3)n2)cc1,10,-14,14*,-4,14,-1
CCN(C(=O)CSc1nccc(=O)[nH]1)C1CCCCC1,-1,17,3,13,6,0
O=C(CN1C(=O)c2ccccc2S1(=O)=O)c1ccc2c(c1)OCCCO2,-4,0,-4,0,2,6
CC1(C)NC(=O)N(CC(=O)OCC(=O)Nc2cccc(F)c2)C1=O,-5,-1,3,9,37*,1
O=C1OC(C(=O)Nc2ccccc2)Cc2ccccc21 (stereo not given),-3,-1,12,2,9,1
CCC(O)CNC(=O)NC(=C(Cl)Cl)c1ccc(C)c(F)c1 (stereo not given),0,-10,9,5,22*,0
O=S1(=O)CC(N2CCN(CC3CC3)CC2)CN1C1CCCCC1 (stereo not given),-6,-7,1,-8,0,1
O=C1C2C3C=CC(CC3)C2C(=O)N1c1ccccc1 (stereo not given),-2,-1,1,0,1,1
O=C1C(Cl)=C(Nc2ccc3cn[nH]c3c2)C(=O)c2ccccc21,-9,39*,-15,28*,-16,-2
CC1(c2nnc(-c3ccncc3)o2)CC(c2ccc(F)cc2)=NO1 (stereo not given),9,-2,16,3,-3,5
COc1ccc(Nc2nc(-c3ccc4c(c3)NC(=O)CO4)cs2)cc1,-2,-4,22*,-15,12,1
CC(N)c1csc(Nc2cc(Oc3ccccc3)ncn2)n1 (stereo not given),-2,3,0,2,-3,2
Cc1noc(C)c1-c1ccc(C(=O)NCc2ccc(Cl)cc2)c2occc12,-1,-12,-3,1,-4,3
O=C(NC(NNc1ccc([N+](=O)[O-])cc1)(C(F)(F)F)C(F)(F)F)c1ccccc1Cl,0,6,-11,10,-12,4
OCCC1CN(Cc2nc(-c3ccccc3)cs2)CCN1Cc1ccc(F)cc1 (stereo not given),3,1,-1,9,-5,10
Nc1nonc1C(=O)NCCNCc1cc(Br)ccc1OCc1ccccc1F,0,32*,-16,16,-13,16
COC(=O)N/N=C(\C)c1ccc(-n2ccnc2)cc1,-2,-4,0,-11,-3,1
O=c1[nH]c2ccccc2c2ccc(Cl)cc12,-3,-12,1,12,-1,0
CC(=O)N1CCN(S(=O)(=O)c2cccc(C(=O)NC3CCCC(C)C3C)c2)CC1 (stereo not given),-1,-12,1,12,-1,1
CCOc1ccc(-c2c(C(=O)N/N=C(\C)c3cccnc3)nnn2-c2nonc2N)cc1,7,8,11,-4,20*,3
Cn1c(C(=O)NC2CC2)cc2c(=O)n(C)c3ccccc3c21,1,5,31*,1,-4,25
SMILES,M5 ag,CHRM4 antagonist,M4 PAM,M5 antag,CHRM5 PAM,CHRM4 agonist
COc1ccc(Cc2nc3ccc(C(=O)N4CCCCC4CO)cc3o2)cc1OC (stereo not given),2,-1,4,2,-1,2
CN(Cc1ccc(OC(F)F)cc1)C(=O)c1cccc(S(=O)(=O)N2CCN(c3ccccc3)CC2)c1,4,39*,-13,29*,-45,29
N#Cc1cccc(NC(=O)COc2ccc(-n3ccnc3)cc2)c1,0,26,-14,40*,-17,17
CC(C)[C@H](N)c1cn([C@@H](CC(N)=O)C(=O)N2CCNCC2)nn1,-1,-5,12,4,14,1
Cc1cc(NC(=O)c2cccc(S(=O)(=O)N3CCCCCC3)c2)no1,3,-5,10,-1,-3,2
Cc1ccc(C)c(OCc2cc(C(=O)N(C)Cc3ccccn3)no2)c1,-1,0,-1,5,-3,3
COc1ccc(N2CCN(C(=S)Nc3ccccc3)CC2)cc1,1,-3,-3,10,-3,1
Cc1ccc(CN2CCNC2=O)cc1,-4,-9,34*,0,8,1
O=C(Nc1cccc(F)c1)Nc1cccc(Cl)c1,14,8,-9,28*,-16,20
COc1ccc(CCNC(=O)Cn2c(=O)n(-c3ccc(C)c(F)c3)c(=O)c3sccc32)cc1OC,-1,3,32*,-8,7,-2
COC(=O)c1ccc(CN2CCCC(CO)(Cc3ccccc3F)C2)cc1 (stereo not given),-12,7,-13,-2,0,4
COc1cc(-c2cc(C(=O)Nc3ccc(S(=O)(=O)NCc4ccco4)cc3)c3ccccc3n2)cc(OC)c1OC,2,46*,-25,21,-15,18
CC1CCCC(C)N1CCNC(=O)CCc1nnc2n(Cc3ccccc3)c(=O)c3ccccc3n12 (stereo not given),-4,20,-12,4,-5,0
COc1ccc(C(=O)Nc2cc(-c3ccccc3)nn2-c2ccccc2F)cc1,-7,-4,21,-13,25*,-1
COc1ccccc1N1CCN(C(=O)c2cccc3c(=O)c(C)c(-c4ccccc4)oc23)CC1,26*,-13,-13,12,-19,16
Cc1ccnc2nc(C(=O)NC3=NCCS3)nn12,-3,-21,26*,-6,-2,2
Cc1ccc2[nH]c(CSc3ccccc3)cc(=O)c2c1,1,-14,1,3,-3,8
CCN(CC)S(=O)(=O)c1ccc(C(=O)N2CCN(C(=O)c3ccco3)CC2)cc1,0,6,1,14,-3,1
O=C(CSc1ccccn1)N1CCNC1=O,5,-12,7,5,-2,1
COc1ccc(CN2C(=O)C(CC(=O)NC3CCCCC3)CC(C(=O)N(C)C)=C2C)cc1 (stereo not given),0,-1,6,2,0,1
CC(=O)/C=C1/C(=O)Nc2ccccc21,0,4,2,28*,9,2
CCCCc1nc2cc(C(=O)NCc3nccn3CC)ccc2o1,-10,32*,-12,5,-15,1
CCCN1C(=O)c2cccc3c(N4CCCCC4)ccc(c23)C1=O,4,2,-3,6,-3,2
C#CC[N+](C)(C)CCCCCCCCCC,-9,6,-11,-4,-12,0
